Key:
[1] = Cytotoxicity upon MPMs (mouse peritoneal macrophages) at 12.5 uM conc.;NT=No Toxicity
Summary of the method: (§1)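 Mouse peritoneal macrophages harvested 48 h after potato-starch stimulation and seeded at 30000 cells/well. After 24 h, washed and exposed to 2-fold drug dilutions in RPMI + 5% FCS (final DMSO below 0.5%) at 37 °C, 5% CO₂, for 7 days. Toxicity scored microscopically as toxic or not versus untreated controls.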

[2] = Cytotoxicity upon MPMs (mouse peritoneal macrophages) at 2 uM; summary of the method: as §1
[3] = Cytotoxicity upon MPMs (mouse peritoneal macrophages) at 3.1 uM conc.;NT=No Toxicity; summary of the method: as §1
[4] = Cytotoxicity upon MPMs (mouse peritoneal macrophages) at 6.3 uM; summary of the method: as §1
[5] = Cytotoxicity upon MRC-5 cells (diploid embryonic lung cell line) at 12.5 uM; type: cell-based, MRC5; conditions: human
Summary of the method: (§2)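 MRC-5 human diploid embryonic lung cells seeded at 5000/well, washed after 24 h, then given 2-fold drug dilutions in RPMI + 5% FCS (final DMSO below 0.5%). Incubated at 37 °C, 5% CO₂, for 7 days. MTT read-out at 540 nm, scored as percent absorbance reduction versus untreated controls.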

[6] = Cytotoxicity upon MRC-5 cells (diploid embryonic lung cell line) at 3.1 uM; type: cell-based, MRC5; conditions: human; summary of the method: as §2
[7] = Cytotoxicity upon MRC-5 cells (diploid embryonic lung cell line) at 6.3 uM; type: cell-based, MRC5; conditions: human; summary of the method: as §2
Plasmodium falciparum [8] = experiment: Inhibitory activity against chloroquine-resistant Plasmodium falciparum FcB1R; type: functional, organism-based; conditions: Plasmodium falciparum
[9] = Cytotoxicity upon MRC-5 cells (diploid embryonic lung cell line) at 1.6 uM conc.; type: cell-based, MRC5; conditions: human; summary of the method: as §2
[10] = Cytotoxicity upon MPMs (mouse peritoneal macrophages) at 12.5 uM conc.; Toxic; summary of the method: as §1
[11] = Cytotoxicity upon MRC-5 cells (diploid embryonic lung cell line) at 1 uM; type: cell-based, MRC5; conditions: human; summary of the method: as §2
[12] = Cytotoxicity upon MRC-5 cells (diploid embryonic lung cell line) at 32 uM; type: cell-based, MRC5; conditions: human; summary of the method: as §2
[13] = Cytotoxicity upon MRC-5 cells (diploid embryonic lung cell line) at 8 uM; type: cell-based, MRC5; conditions: human; summary of the method: as §2
[14] = Cytotoxicity upon MPMs (mouse peritoneal macrophages) at 2 uM conc.; Toxic; summary of the method: as §1
[15] = Cytotoxicity upon MPMs (mouse peritoneal macrophages) at 32 uM; summary of the method: as §1
[16] = Cytotoxicity upon MPMs (mouse peritoneal macrophages) at 8 uM; summary of the method: as §1
[17] = Cytotoxicity upon MRC-5 cells (diploid embryonic lung cell line) at 25 uM conc.; type: cell-based, MRC5; conditions: human; summary of the method: as §2
Plasmodium falciparum [18] = experiment: Inhibitory activity against chloroquine-resistant Plasmodium falciparum K1; type: functional, organism-based
Plasmodium falciparum [19] = experiment: Inhibitory activity against chloroquine-sensitive Plasmodium falciparum THAI

| SMILES | NT [1] | NT [2] | NT [3] | NT [4] | cytotoxicity at 12.5 µM [5] [%] | cytotoxicity at 3.1 µM [6] [%] | cytotoxicity at 6.3 µM [7] [%] | IC50 (Plasmodium falciparum [8]) [nM] | cytotoxicity at 1.6 µM [9] [%] | Cytotoxicity [10] | cytotoxicity at 1 µM [11] [%] | cytotoxicity at 32 µM [12] [%] | cytotoxicity at 8 µM [13] [%] | Cytotoxicity [14] | Cytotoxicity [15] | Cytotoxicity [16] | cytotoxicity at 25 µM [17] [%] | IC50 (Plasmodium falciparum [18]) [nM] | IC50 (Plasmodium falciparum [19]) [nM] |
| --- | --- | --- | --- | --- | --- | --- | --- | --- | --- | --- | --- | --- | --- | --- | --- | --- | --- | --- | --- |
| Nc1cc(CO)cc(Nc2ccnc3cc(Cl)ccc23)c1 | Cytotoxicity upon MPMs at 2 uM | Cytotoxicity upon MPMs at 2 uM | Cytotoxicity upon MPMs at 2 uM | Cytotoxicity upon MPMs at 2 uM | 0 | 0 | 0 | 279 | 0 | – | – | – | – | – | – | – | – | – | – |
| O=C(CN1CCCC1)Nc1cc(CO)cc(Nc2ccnc3cc(Cl)ccc23)c1 | – | – | Cytotoxicity upon MPMs at 6.3 uM | Cytotoxicity upon MPMs at 6.3 uM | 0 | 0 | 0 | 44 | – | Toxic | – | – | – | – | – | – | – | – | – |
| O=C(CN1CCCCC1)Nc1cc(CNCc2ccc(Cl)cc2)cc(Nc2ccnc3cc(Cl)ccc23)c1 | – | – | – | – | – | – | – | 4.6 | – | – | 100 | 100 | 100 | Toxic | Cytotoxicity upon MPMs at 32 uM | Cytotoxicity upon MPMs at 32 uM | – | – | – |
| O=C(CCl)Nc1cc(CO)cc(Nc2ccnc3cc(Cl)ccc23)c1 | – | – | Cytotoxicity upon MPMs at 6.3 uM | Cytotoxicity upon MPMs at 6.3 uM | 92 | 0 | 0 | > 1000 | – | Toxic | – | – | – | – | – | – | – | – | – |
| CCN(CC)CCCCC(=O)OCc1cc(NC(=O)CN2CCCCC2)cc(Nc2ccnc3cc(Cl)ccc23)c1 | Cytotoxicity upon MPMs at 2 uM | Cytotoxicity upon MPMs at 2 uM | – | Cytotoxicity upon MPMs at 2 uM | – | – | 13 | 141 | 0 | – | – | – | – | – | – | – | 22 | – | – |
| CC1CCN(CCC(=O)Nc2cc(CO)cc(Nc3ccnc4cc(Cl)ccc34)c2)CC1 | – | – | Cytotoxicity upon MPMs at 6.3 uM | Cytotoxicity upon MPMs at 6.3 uM | 100 | 0 | 0 | 136 | – | Toxic | – | – | – | – | – | – | – | – | – |
| O=C(CN1CCCCC1)Nc1cc(CN2CCCCC2)cc(Nc2ccnc3cc(Cl)ccc23)c1 | – | – | – | – | – | – | – | 10.2 | – | – | 43 | 100 | 100 | Toxic | Cytotoxicity upon MPMs at 32 uM | Cytotoxicity upon MPMs at 32 uM | – | 8.1 | 6.7 |
| O=C(CN1CCCCC1)Nc1cc(COC(=O)CN2CCCCC2)cc(Nc2ccnc3cc(Cl)ccc23)c1 | – | – | – | – | – | – | 0 | 54 | 0 | – | – | – | – | – | – | – | 93 | – | – |
| O=C(CN1CCCCC1)Nc1cc(COC(=O)CCCCCN2CCCCC2)cc(Nc2ccnc3cc(Cl)ccc23)c1 | Cytotoxicity upon MPMs at 2 uM | Cytotoxicity upon MPMs at 2 uM | – | Cytotoxicity upon MPMs at 2 uM | – | – | 81 | 27.4 | 0 | – | – | – | – | – | – | – | 92 | – | – |
| CC1CCN(CCCCCCCCCCCC(=O)Nc2cc(CO)cc(Nc3ccnc4cc(Cl)ccc34)c2)CC1 | – | – | Cytotoxicity upon MPMs at 6.3 uM | Cytotoxicity upon MPMs at 6.3 uM | 100 | 0 | 0 | 86 | – | Toxic | – | – | – | – | – | – | – | – | – |
| O=C(CN1CCCCC1)Nc1cc(COC(=O)CCN2CCCCC2)cc(Nc2ccnc3cc(Cl)ccc23)c1 | Cytotoxicity upon MPMs at 2 uM | Cytotoxicity upon MPMs at 2 uM | – | Cytotoxicity upon MPMs at 2 uM | – | – | 0 | 78.3 | 0 | – | – | – | – | – | – | – | 90 | – | – |
| CN1CCN(CCCCC(=O)OCc2cc(NC(=O)CN3CCCCC3)cc(Nc3ccnc4cc(Cl)ccc34)c2)CC1 | Cytotoxicity upon MPMs at 2 uM | Cytotoxicity upon MPMs at 2 uM | – | Cytotoxicity upon MPMs at 2 uM | – | – | 0 | 65.1 | 0 | – | – | – | – | – | – | – | 97 | – | – |
| Nc1ccn(CC(=O)Nc2cc(CO)cc(Nc3ccnc4cc(Cl)ccc34)c2)n1 | Cytotoxicity upon MPMs at 6.3 uM | – | Cytotoxicity upon MPMs at 6.3 uM | Cytotoxicity upon MPMs at 6.3 uM | 0 | 0 | 0 | 806 | – | – | – | – | – | – | – | – | – | – | – |
| O=C(CN1CCCCC1)Nc1cc(COC(=O)CCCCBr)cc(Nc2ccnc3cc(Cl)ccc23)c1 | Cytotoxicity upon MPMs at 2 uM | Cytotoxicity upon MPMs at 2 uM | – | Cytotoxicity upon MPMs at 2 uM | – | – | 0 | 151 | 0 | – | – | – | – | – | – | – | 0 | – | – |
| O=CNc1cc(CO)cc(Nc2ccnc3cc(Cl)ccc23)c1 | Cytotoxicity upon MPMs at 6.3 uM | – | Cytotoxicity upon MPMs at 6.3 uM | Cytotoxicity upon MPMs at 6.3 uM | 0 | 0 | 0 | 360 | – | – | – | – | – | – | – | – | – | – | – |
| O=C(CN1CCCCC1)Nc1cc(COC(=O)CCCCN2CCCC2)cc(Nc2ccnc3cc(Cl)ccc23)c1 | Cytotoxicity upon MPMs at 2 uM | Cytotoxicity upon MPMs at 2 uM | – | Cytotoxicity upon MPMs at 2 uM | – | – | 83 | 23 | 0 | – | – | – | – | – | – | – | 82 | – | – |
| COc1ccc(CNCc2cc(NC(=O)CN3CCCCC3)cc(Nc3ccnc4cc(Cl)ccc34)c2)cc1 | – | – | – | – | – | – | – | 4.4 | – | – | 100 | 100 | 100 | Toxic | Cytotoxicity upon MPMs at 32 uM | Cytotoxicity upon MPMs at 32 uM | – | – | – |
| CCN(CC)c1ccc(CN2CCN(Cc3cc(NC(=O)CN4CCCCC4)cc(Nc4ccnc5cc(Cl)ccc45)c3)CC2)cc1 | – | – | – | – | – | – | – | 11.9 | – | – | 100 | 100 | 100 | Toxic | Cytotoxicity upon MPMs at 32 uM | Cytotoxicity upon MPMs at 32 uM | – | – | – |
| CCN(CC)Cc1cc(NC(=O)CN2CCCCC2)cc(Nc2ccnc3cc(Cl)ccc23)c1 | – | – | – | – | – | – | – | 8.2 | – | – | 0 | 100 | 100 | Toxic | Cytotoxicity upon MPMs at 32 uM | Cytotoxicity upon MPMs at 32 uM | – | – | – |
| O=C(CN1CCSC1)Nc1cc(CO)cc(Nc2ccnc3cc(Cl)ccc23)c1 | Cytotoxicity upon MPMs at 6.3 uM | – | Cytotoxicity upon MPMs at 6.3 uM | Cytotoxicity upon MPMs at 6.3 uM | 0 | 0 | 0 | 588 | – | – | – | – | – | – | – | – | – | – | – |
| O=C(CN1CCCCC1)Nc1cc(COC(=O)c2ccccc2)cc(Nc2ccnc3cc(Cl)ccc23)c1 | – | Cytotoxicity upon MPMs at 2 uM | – | Cytotoxicity upon MPMs at 2 uM | – | – | 38 | 75.5 | 20 | Toxic | – | – | – | – | – | – | 66 | – | – |
| O=C(CO)Nc1cc(CO)cc(Nc2ccnc3cc(Cl)ccc23)c1 | Cytotoxicity upon MPMs at 6.3 uM | – | Cytotoxicity upon MPMs at 6.3 uM | Cytotoxicity upon MPMs at 6.3 uM | 0 | 0 | 0 | > 1000 | – | – | – | – | – | – | – | – | – | – | – |
| O=C(CNCc1ccccc1)Nc1cc(CO)cc(Nc2ccnc3cc(Cl)ccc23)c1 | Cytotoxicity upon MPMs at 6.3 uM | – | Cytotoxicity upon MPMs at 6.3 uM | Cytotoxicity upon MPMs at 6.3 uM | 0 | 0 | 0 | 193 | – | – | – | – | – | – | – | – | – | – | – |
| CCN(CC)CC(=O)Nc1cc(CO)cc(Nc2ccnc3cc(Cl)ccc23)c1 | – | – | Cytotoxicity upon MPMs at 6.3 uM | Cytotoxicity upon MPMs at 6.3 uM | 0 | 0 | 0 | 41.6 | – | Toxic | – | – | – | – | – | – | – | – | – |
| CC(C)(C)NCC(=O)Nc1cc(CO)cc(Nc2ccnc3cc(Cl)ccc23)c1 | Cytotoxicity upon MPMs at 6.3 uM | – | Cytotoxicity upon MPMs at 6.3 uM | Cytotoxicity upon MPMs at 6.3 uM | 0 | 0 | 0 | 50.9 | – | – | – | – | – | – | – | – | – | – | – |
| CC1CCN(CCCCCCCC(=O)Nc2cc(CO)cc(Nc3ccnc4cc(Cl)ccc34)c2)CC1 | Cytotoxicity upon MPMs at 6.3 uM | – | Cytotoxicity upon MPMs at 6.3 uM | Cytotoxicity upon MPMs at 6.3 uM | 0 | 0 | 0 | 308 | – | – | – | – | – | – | – | – | – | – | – |

From ChEMBL document CHEMBL1134569, “Synthesis and in vitro and in vivo antimalarial activity of new 4-anilinoquinolines” (J Med Chem, 2001)
